Key:
[1] = test system: Bone; assay: Drug uptake in overnight fasted Sprague-Dawley rat bone at 9 to 11 MBq, iv at 55 to 115 mins by microPET analysis; format: ADME, organism-based, Bone element; conditions: in vivo
Method in brief: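 Overnight-fasted female Sprague-Dawley rats under isoflurane were scanned by microPET/CT after tail-vein tracer. Dynamic acquisition over the upper thorax ran for 50 min, then a static whole-body scan from 55–115 min p.i. 2–5 rats per tracer; preliminary, representative images.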

[2] = test system: Heart; assay: Drug uptake in overnight fasted Sprague-Dawley rat heart at 9 to 11 MBq, iv at 5 mins by microPET analysis; format: ADME, organism-based; conditions: in vivo
Method in brief: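 Female rats fasted overnight, under isoflurane. 18F-labelled tracer (9–11 MBq) given into a tail vein. Dynamic PET acquisition over the upper thorax for 50 min, then a static whole-body scan 55–115 min post-injection. 2–5 rats per tracer.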

[3] = test system: Muscle tissue; assay: Biodistribution in overnight fasted Sprague-Dawley rat muscle organic fraction at 0.7 to 1.4 MBq, iv preincubated with POCA for 2 hrs before compound administration measured at 120 mins post treatment by Folch-type extraction method; format: ADME, organism-based; conditions: in vivo
Method in brief: (§1)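 Female Sprague-Dawley rats, fasted overnight, under isoflurane (3.5% induction, 1.5% maintenance). [18F] tracer in 0.5–1.0% BSA/saline was given by tail vein. POCA group: 30 mg/kg i.p. 120 min before tracer. About 0.5 g tissue was homogenized and sonicated in chloroform/methanol (2:1) at 0 °C, then 40% urea and 5% H2SO4 were added and spun 10 min at 1,800 g. Aqueous, organic and pellet fractions were counted as % of total.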

[4] = test system: Muscle tissue; assay: Biodistribution in overnight fasted Sprague-Dawley rat muscle aqueous fraction at 0.7 to 1.4 MBq, iv preincubated with POCA for 2 hrs before compound administration measured at 120 mins post treatment by Folch-type extraction method; format: ADME, organism-based; conditions: in vivo; method in brief: as §1
[5] = test system: Liver; assay: Biodistribution in overnight fasted Sprague-Dawley rat liver pellet fraction at 0.7 to 1.4 MBq, iv preincubated with POCA for 2 hrs before compound administration measured at 120 mins post treatment by Folch-type extraction method; format: ADME, organism-based; conditions: in vivo; method in brief: as §1
[6] = test system: Liver; assay: Biodistribution in overnight fasted Sprague-Dawley rat liver aqueous fraction at 0.7 to 1.4 MBq, iv preincubated with POCA for 2 hrs before compound administration measured at 120 mins post treatment by Folch-type extraction method; format: ADME, organism-based; conditions: in vivo; method in brief: as §1
[7] = test system: Muscle tissue; assay: Biodistribution in overnight fasted Sprague-Dawley rat muscle organic fraction at 0.7 to 1.4 MBq, iv at 120 mins by Folch-type extraction method; format: ADME, organism-based; conditions: in vivo, 2 h; method in brief: as §1
[8] = test system: Muscle tissue; assay: Biodistribution in overnight fasted Sprague-Dawley rat muscle pellet fraction at 0.7 to 1.4 MBq, iv preincubated with POCA for 2 hrs before compound administration measured at 30 mins post treatment by Folch-type extraction method; format: ADME, organism-based; conditions: in vivo, 0.5 h; method in brief: as §1
[9] = test system: Liver; assay: Biodistribution in overnight fasted Sprague-Dawley rat liver organic fraction at 0.7 to 1.4 MBq, iv preincubated with POCA for 2 hrs before compound administration measured at 30 mins post treatment by Folch-type extraction method; format: ADME, organism-based; conditions: in vivo, 0.5 h; method in brief: as §1
[10] = test system: Liver; assay: Biodistribution in overnight fasted Sprague-Dawley rat liver aqueous fraction at 0.7 to 1.4 MBq, iv preincubated with POCA for 2 hrs before compound administration measured at 30 mins post treatment by Folch-type extraction method; format: ADME, organism-based; conditions: in vivo, 0.5 h; method in brief: as §1
[11] = test system: Heart; assay: Biodistribution in overnight fasted Sprague-Dawley rat heart aqueous fraction at 0.7 to 1.4 MBq, iv preincubated with POCA for 2 hrs before compound administration measured at 30 mins post treatment by Folch-type extraction method; format: ADME, organism-based; conditions: in vivo, 0.5 h; method in brief: as §1
[12] = test system: Muscle tissue; assay: Biodistribution in overnight fasted Sprague-Dawley rat muscle aqueous fraction at 0.7 to 1.4 MBq, iv at 30 mins by Folch-type extraction method; format: ADME, organism-based; conditions: in vivo, 0.5 h; method in brief: as §1
[13] = test system: Liver; assay: Biodistribution in overnight fasted Sprague-Dawley rat liver aqueous fraction at 0.7 to 1.4 MBq, iv at 30 mins by Folch-type extraction method; format: ADME, organism-based; conditions: in vivo, 0.5 h; method in brief: as §1
[14] = test system: Heart; assay: Biodistribution in overnight fasted Sprague-Dawley rat heart pellet fraction at 0.7 to 1.4 MBq, iv at 30 mins by Folch-type extraction method; format: ADME, organism-based; conditions: in vivo, 0.5 h; method in brief: as §1
[15] = test system: Heart; assay: Biodistribution in overnight fasted Sprague-Dawley rat heart aqueous fraction at 0.7 to 1.4 MBq, iv at 30 mins by Folch-type extraction method; format: ADME, organism-based; conditions: in vivo, 0.5 h; method in brief: as §1
[16] = test system: Bone; assay: Drug uptake in overnight fasted Sprague-Dawley rat bone at 0.7 to 1.4 MBq, iv preincubated with POCA for 2 hrs before compound administration measured at 120 mins post treatment; format: ADME, organism-based, Bone element; conditions: in vivo
Method in brief: (§2)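 Overnight-fasted female Sprague-Dawley rats under isoflurane received the [18F] tracer in 0.5–1.0% BSA/saline by tail vein. POCA group: 30 mg/kg i.p. 2 h before tracer. Tissues were excised at 30 or 120 min, weighed and gamma-counted with decay correction. Uptake = % dose kg/g, i.e. CPM tissue × body wt (kg) × 100 / (tissue wt (g) × CPM dose). n = 5–6.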

[17] = test system: Heart; assay: Drug uptake in overnight fasted Sprague-Dawley rat heart at 0.7 to 1.4 MBq, iv preincubated with POCA for 2 hrs before compound administration measured at 120 mins post treatment; format: ADME, organism-based; conditions: in vivo
Method in brief: (§3)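 Female rats fasted overnight, under isoflurane (3.5% induction, 1.5% maintenance). 18F-labelled tracer formulated in 0.5–1.0% BSA/saline, injected via tail vein. Tissues harvested at 30 or 120 min, weighed, gamma-counted, decay-corrected. Uptake expressed as % dose kg/g, i.e. tissue CPM × body wt (kg) × 100 / (tissue wt (g) × dose CPM). POCA groups received 30 mg/kg i.p. 2 h before tracer. n = 5–6.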

[18] = test system: Bone; assay: Drug uptake in overnight fasted Sprague-Dawley rat bone at 0.7 to 1.4 MBq, iv at 120 mins; format: ADME, organism-based, Bone element; conditions: in vivo, 2 h; method in brief: as §2
[19] = test system: Heart; assay: Drug uptake in overnight fasted Sprague-Dawley rat heart at 0.7 to 1.4 MBq, iv at 120 mins; format: ADME, organism-based; conditions: in vivo, 2 h; method in brief: as §2
[20] = test system: Blood; assay: Drug uptake in overnight fasted Sprague-Dawley rat blood at 0.7 to 1.4 MBq, iv at 120 mins; format: ADME, organism-based; conditions: in vivo, 2 h; method in brief: as §2
[21] = test system: Muscle tissue; assay: Drug uptake in overnight fasted Sprague-Dawley rat muscle at 0.7 to 1.4 MBq, iv preincubated with POCA for 2 hrs before compound administration measured at 30 mins post treatment; format: ADME, organism-based; conditions: in vivo, 0.5 h; method in brief: as §3
[22] = test system: Brain; assay: Drug uptake in overnight fasted Sprague-Dawley rat brain at 0.7 to 1.4 MBq, iv preincubated with POCA for 2 hrs before compound administration measured at 30 mins post treatment; format: ADME, organism-based; conditions: in vivo, 0.5 h; method in brief: as §2
[23] = test system: Liver; assay: Drug uptake in overnight fasted Sprague-Dawley rat liver at 0.7 to 1.4 MBq, iv preincubated with POCA for 2 hrs before compound administration measured at 30 mins post treatment; format: ADME, organism-based; conditions: in vivo, 0.5 h; method in brief: as §3
[24] = test system: Lung; assay: Drug uptake in overnight fasted Sprague-Dawley rat lung at 0.7 to 1.4 MBq, iv preincubated with POCA for 2 hrs before compound administration measured at 30 mins post treatment; format: ADME, organism-based; conditions: in vivo, 0.5 h; method in brief: as §3
[25] = test system: Bone; assay: Drug uptake in overnight fasted Sprague-Dawley rat bone at 0.7 to 1.4 MBq, iv at 30 mins; format: ADME, organism-based, Bone element; conditions: in vivo, 0.5 h; method in brief: as §2
[26] = test system: Brain; assay: Drug uptake in overnight fasted Sprague-Dawley rat brain at 0.7 to 1.4 MBq, iv at 30 mins; format: ADME, organism-based; conditions: in vivo, 0.5 h; method in brief: as §2
[27] = test system: Liver; assay: Drug uptake in overnight fasted Sprague-Dawley rat liver at 0.7 to 1.4 MBq, iv at 30 mins; format: ADME, organism-based; conditions: in vivo, 0.5 h; method in brief: as §3
[28] = test system: Lung; assay: Drug uptake in overnight fasted Sprague-Dawley rat lung at 0.7 to 1.4 MBq, iv at 30 mins; format: ADME, organism-based; conditions: in vivo, 0.5 h; method in brief: as §3
[29] = test system: Blood; assay: Drug uptake in overnight fasted Sprague-Dawley rat blood at 0.7 to 1.4 MBq, iv at 30 mins; format: ADME, organism-based; conditions: in vivo, 0.5 h; method in brief: as §2

Drug uptake [1]	Drug uptake [2]	Drug uptake [3]	Drug uptake [4]	Drug uptake [5]	Drug uptake [6]	Drug uptake [7]	Drug uptake [8]	Drug uptake [9]	Drug uptake [10]	Drug uptake [11]	Drug uptake [12]	Drug uptake [13]	Drug uptake [14]	Drug uptake [15]	Drug uptake [16]	Drug uptake [17]	Drug uptake [18]	Drug uptake [19]	Drug uptake [20]	Compound	further results
Active	Active	48.14%	19.16%	38.47%	11.52%	34%	32.63%	41.68%	20.23%	15.28%	23.24%	13.52%	58.8%	2.63%	0.6549 %IDKg/g	0.1042 %IDKg/g	0.3143 %IDKg/g	0.1069 %IDKg/g	0.0105 %IDKg/g	O=C(O)CCSCCCCCCCCCCCC[18F]	Drug uptake [21]: 0.0333 %IDKg/g; Drug uptake [22]: 0.04879 %IDKg/g; Drug uptake [23]: 0.6197 %IDKg/g; Drug uptake [24]: 0.0676 %IDKg/g; Drug uptake [25]: 0.235 %IDKg/g; Drug uptake [26]: 0.067 %IDKg/g; Drug uptake [27]: 0.899 %IDKg/g; Drug uptake [28]: 0.099 %IDKg/g; Drug uptake [29]: 0.07 %IDKg/g
Active	Active	53.25%	11.37%	23.82%	8.1%	21.98%	32.74%	58.8%	16.3%	10.15%	18.79%	8.43%	88.67%	2.86%	0.299 %IDKg/g	0.076 %IDKg/g	0.461 %IDKg/g	0.8164 %IDKg/g	0.0185 %IDKg/g	O=C(O)CCSCCCC/C=C\CCCCCCCC[18F]	Drug uptake [21]: 0.0297 %IDKg/g; Drug uptake [22]: 0.0368 %IDKg/g; Drug uptake [23]: 0.8162 %IDKg/g; Drug uptake [24]: 0.0458 %IDKg/g; Drug uptake [25]: 0.1531 %IDKg/g; Drug uptake [26]: 0.0206 %IDKg/g; Drug uptake [27]: 1.1847 %IDKg/g; Drug uptake [28]: 0.0496 %IDKg/g; Drug uptake [29]: 0.0441 %IDKg/g
Active	Active	58.25%	9.12%	22.07%	10.23%	48.9%	27.04%	51.76%	31.69%	7.73%	28.99%	15.36%	78.72%	3.97%	0.4042 %IDKg/g	0.1025 %IDKg/g	0.2934 %IDKg/g	0.2144 %IDKg/g	0.0098 %IDKg/g	O=C(O)CCSCCCCCCCCCCCCCC[18F]	Drug uptake [21]: 0.0443 %IDKg/g; Drug uptake [22]: 0.0385 %IDKg/g; Drug uptake [23]: 0.4064 %IDKg/g; Drug uptake [24]: 0.0998 %IDKg/g; Drug uptake [25]: 0.2309 %IDKg/g; Drug uptake [26]: 0.02 %IDKg/g; Drug uptake [27]: 0.6292 %IDKg/g; Drug uptake [28]: 0.0755 %IDKg/g; Drug uptake [29]: 0.0392 %IDKg/g
Active	Active	59.27%	9.3%	27.76%	7.45%	39.74%	48.85%	54.88%	10.75%	3.84%	16.49%	9.65%	70.16%	4.02%	0.2104 %IDKg/g	0.2288 %IDKg/g	0.2467 %IDKg/g	0.2815 %IDKg/g	0.0241 %IDKg/g	O=C(O)CCCCSCCCCCCCCCCCC[18F]	Drug uptake [21]: 0.0639 %IDKg/g; Drug uptake [22]: 0.0879 %IDKg/g; Drug uptake [23]: 0.8492 %IDKg/g; Drug uptake [24]: 0.1163 %IDKg/g; Drug uptake [25]: 0.1171 %IDKg/g; Drug uptake [26]: 0.033 %IDKg/g; Drug uptake [27]: 1.126 %IDKg/g; Drug uptake [28]: 0.0621 %IDKg/g; Drug uptake [29]: 0.029 %IDKg/g

From ChEMBL document CHEMBL2177094, “Structure dependence of long-chain [18F]fluorothia fatty acids as myocardial fatty acid oxidation probes” (J Med Chem, 2012)
